Data published in article PMC3076536 (Journal of the American Chemical Society, 2011).

Assays:
GSK3β [1] = target: T1, GSK3β (Homo sapiens, UniProt P49841); assay: Millipore KinaseProfiler single-concentration screen, GSK3β; format: biochemical; settings: compound 10 nM, 10 μM ATP
Method in brief: (§1)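 Single-concentration screen on a commercial panel of human wild-type kinases. Test compound was at 10 nM with 10 μM ATP. Only kinases whose assay concentration was at or below the inhibitor concentration were included, giving 102 kinases. Percentage kinase activity was measured in duplicate and averaged.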

DAPK1 = DAPK1 (Homo sapiens, UniProt P53355); assay: Radioactive [γ-33P]ATP kinase activity assay, DAPK1; format: biochemical; settings: read-out: IC50 DAPK1; 100 μM ATP
Method in brief: (§2)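 Commercial human kinase and substrate were used, except the PAK1 kinase domain (residues 249–545), which was expressed and purified in-house. Serial inhibitor concentrations were preincubated 15 min with kinase and substrate in 20 mM MOPS pH 7.0, 30 mM MgCl₂, 0.8 μg/μL BSA and 5% DMSO. The reaction was started with ATP (final 100 μM) plus [γ-³³P]ATP. Reactions were spotted on P81 paper, washed and scintillation-counted. IC50 was the concentration giving background-corrected CPM at 50% of control.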

PIM1 [2] = target: T2, PIM1 (Homo sapiens, UniProt P11309); assay: Millipore KinaseProfiler single-concentration screen, PIM1; format: biochemical; settings: compound 10 nM, 10 μM ATP
Method in brief: as §1

GSK3α [3] = target: T3, GSK3α (Homo sapiens, UniProt P49840); assay: Millipore KinaseProfiler single-concentration screen, GSK3α; format: biochemical; settings: compound 10 nM, 10 μM ATP
Method in brief: as §1

[4] = target: PAK1 kinase domain (residues 249 to 545) (Homo sapiens, UniProt Q13153); assay: Radioactive [γ-33P]ATP kinase activity assay, PAK1; format: biochemical; settings: read-out: IC50 PAK1; 100 μM ATP
Method in brief: as §2

PIM1 [5] = target: T2, PIM1; assay: Radioactive [γ-33P]ATP kinase activity assay, PIM1; format: biochemical; settings: read-out: IC50 PIM1; 100 μM ATP
Method in brief: as §2

[6] = test system: panels of human wild type protein kinases; assay: Millipore KinaseProfiler selectivity profile over whole panel; format: biochemical; settings: compound 10 nM, 10 μM ATP, panel of 102 kinases
Method in brief: as §1

MLCK = assay: Radioactive [γ-33P]ATP kinase activity assay, MLCK; format: biochemical, human; settings: read-out: IC50 MLCK; 100 μM ATP
Method in brief: as §2

GSK3β [7] = target: T1, GSK3β; assay: Radioactive [γ-33P]ATP kinase activity assay, GSK3β; format: biochemical; settings: read-out: IC50 GSK3β; 100 μM ATP
Method in brief: as §2

GSK3α [8] = target: T3, GSK3α; assay: Radioactive [γ-33P]ATP kinase activity assay, GSK3α; format: biochemical
Method in brief: as §2

CLK2 = CLK2 (Homo sapiens, UniProt P49760); assay: Millipore KinaseProfiler single-concentration screen, CLK2; format: biochemical; settings: compound 10 nM, 10 μM ATP
Method in brief: as §1

FLT4 = FLT4 (Homo sapiens, UniProt P35916); assay: Radioactive [γ-33P]ATP kinase activity assay, FLT4; format: biochemical; settings: read-out: IC50 FLT4; 100 μM ATP
Method in brief: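 Radiometric assay with commercial human FLT4 and substrate. Serial inhibitor concentrations were preincubated 45 min with kinase and substrate in 20 mM MOPS pH 7.0, 30 mM MgCl₂, 0.8 μg/μL BSA and 5% DMSO. The reaction was started with ATP (final 100 μM) containing [γ-³³P]ATP. Reactions were stopped on P81 paper, washed and scintillation-counted. IC50 was the concentration giving 50% of control CPM after background correction.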

T3 sequence (P49840 whole entry): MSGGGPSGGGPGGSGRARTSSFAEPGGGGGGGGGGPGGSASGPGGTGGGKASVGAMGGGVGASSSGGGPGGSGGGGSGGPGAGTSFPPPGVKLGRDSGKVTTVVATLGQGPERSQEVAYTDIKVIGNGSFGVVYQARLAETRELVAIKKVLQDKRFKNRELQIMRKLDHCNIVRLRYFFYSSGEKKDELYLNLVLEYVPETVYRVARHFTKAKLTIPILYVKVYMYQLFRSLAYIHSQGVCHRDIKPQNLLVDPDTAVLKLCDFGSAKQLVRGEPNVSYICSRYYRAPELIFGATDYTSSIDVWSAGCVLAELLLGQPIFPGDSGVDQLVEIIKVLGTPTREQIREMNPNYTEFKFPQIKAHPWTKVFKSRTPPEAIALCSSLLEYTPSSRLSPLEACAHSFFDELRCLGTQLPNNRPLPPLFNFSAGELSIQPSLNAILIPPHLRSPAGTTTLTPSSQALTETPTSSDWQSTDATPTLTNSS
T2 sequence (P11309 whole entry): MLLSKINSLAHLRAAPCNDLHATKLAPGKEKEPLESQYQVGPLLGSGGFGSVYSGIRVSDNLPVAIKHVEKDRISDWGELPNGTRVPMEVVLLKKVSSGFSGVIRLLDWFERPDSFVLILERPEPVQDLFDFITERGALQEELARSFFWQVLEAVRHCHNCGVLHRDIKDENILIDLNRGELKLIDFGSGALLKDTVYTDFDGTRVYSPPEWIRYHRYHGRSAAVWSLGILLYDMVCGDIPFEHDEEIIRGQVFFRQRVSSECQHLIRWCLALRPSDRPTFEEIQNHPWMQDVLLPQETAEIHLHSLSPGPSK
T1 sequence (P49841 whole entry): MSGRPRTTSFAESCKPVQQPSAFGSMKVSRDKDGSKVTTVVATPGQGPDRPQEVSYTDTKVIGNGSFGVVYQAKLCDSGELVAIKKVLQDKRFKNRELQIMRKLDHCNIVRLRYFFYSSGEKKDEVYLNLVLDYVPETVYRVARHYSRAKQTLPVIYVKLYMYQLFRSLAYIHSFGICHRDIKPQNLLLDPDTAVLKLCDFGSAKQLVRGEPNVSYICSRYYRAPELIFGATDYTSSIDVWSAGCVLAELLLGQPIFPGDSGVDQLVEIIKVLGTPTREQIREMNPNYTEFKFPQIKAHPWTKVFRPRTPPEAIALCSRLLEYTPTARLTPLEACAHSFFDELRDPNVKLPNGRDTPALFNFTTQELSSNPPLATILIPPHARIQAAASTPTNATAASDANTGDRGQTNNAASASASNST
Chain of DAPK1 (P53355 whole entry, the tested form may be a part): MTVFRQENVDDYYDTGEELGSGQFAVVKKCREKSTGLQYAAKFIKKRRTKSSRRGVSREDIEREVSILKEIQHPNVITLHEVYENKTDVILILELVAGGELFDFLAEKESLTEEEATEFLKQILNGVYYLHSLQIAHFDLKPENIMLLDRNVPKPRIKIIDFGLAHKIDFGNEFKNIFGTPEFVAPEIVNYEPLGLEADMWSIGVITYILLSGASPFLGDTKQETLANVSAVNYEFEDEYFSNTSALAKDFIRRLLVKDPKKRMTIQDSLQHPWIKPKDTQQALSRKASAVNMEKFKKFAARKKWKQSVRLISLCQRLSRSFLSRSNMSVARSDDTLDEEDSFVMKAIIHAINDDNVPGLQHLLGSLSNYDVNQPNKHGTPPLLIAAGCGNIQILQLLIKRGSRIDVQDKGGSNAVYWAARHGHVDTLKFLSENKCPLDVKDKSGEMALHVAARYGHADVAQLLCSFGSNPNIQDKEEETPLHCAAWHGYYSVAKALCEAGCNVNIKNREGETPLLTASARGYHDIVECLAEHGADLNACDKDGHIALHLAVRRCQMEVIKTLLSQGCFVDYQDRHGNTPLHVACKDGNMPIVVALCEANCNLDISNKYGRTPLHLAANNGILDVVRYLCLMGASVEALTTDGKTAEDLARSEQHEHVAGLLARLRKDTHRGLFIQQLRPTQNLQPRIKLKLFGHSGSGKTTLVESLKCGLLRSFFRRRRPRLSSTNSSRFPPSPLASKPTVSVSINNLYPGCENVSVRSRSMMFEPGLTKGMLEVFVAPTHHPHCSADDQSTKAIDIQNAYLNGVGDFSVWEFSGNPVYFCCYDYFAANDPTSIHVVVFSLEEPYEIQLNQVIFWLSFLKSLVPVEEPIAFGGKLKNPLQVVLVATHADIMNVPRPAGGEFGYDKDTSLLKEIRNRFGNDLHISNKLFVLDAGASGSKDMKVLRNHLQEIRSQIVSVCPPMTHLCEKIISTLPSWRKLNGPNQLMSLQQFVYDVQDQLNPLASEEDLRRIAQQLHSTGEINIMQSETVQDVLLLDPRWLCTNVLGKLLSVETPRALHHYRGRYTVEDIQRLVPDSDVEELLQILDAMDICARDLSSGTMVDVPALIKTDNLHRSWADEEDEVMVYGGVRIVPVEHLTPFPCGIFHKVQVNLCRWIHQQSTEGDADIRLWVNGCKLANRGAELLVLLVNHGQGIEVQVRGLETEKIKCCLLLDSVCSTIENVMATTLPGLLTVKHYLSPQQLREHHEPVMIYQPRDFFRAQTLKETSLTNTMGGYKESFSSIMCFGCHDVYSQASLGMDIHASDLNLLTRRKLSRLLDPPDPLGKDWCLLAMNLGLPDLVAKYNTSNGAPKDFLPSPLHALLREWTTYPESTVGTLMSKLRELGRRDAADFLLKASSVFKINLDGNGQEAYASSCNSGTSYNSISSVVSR
Chain of FLT4 (P35916 25-1363): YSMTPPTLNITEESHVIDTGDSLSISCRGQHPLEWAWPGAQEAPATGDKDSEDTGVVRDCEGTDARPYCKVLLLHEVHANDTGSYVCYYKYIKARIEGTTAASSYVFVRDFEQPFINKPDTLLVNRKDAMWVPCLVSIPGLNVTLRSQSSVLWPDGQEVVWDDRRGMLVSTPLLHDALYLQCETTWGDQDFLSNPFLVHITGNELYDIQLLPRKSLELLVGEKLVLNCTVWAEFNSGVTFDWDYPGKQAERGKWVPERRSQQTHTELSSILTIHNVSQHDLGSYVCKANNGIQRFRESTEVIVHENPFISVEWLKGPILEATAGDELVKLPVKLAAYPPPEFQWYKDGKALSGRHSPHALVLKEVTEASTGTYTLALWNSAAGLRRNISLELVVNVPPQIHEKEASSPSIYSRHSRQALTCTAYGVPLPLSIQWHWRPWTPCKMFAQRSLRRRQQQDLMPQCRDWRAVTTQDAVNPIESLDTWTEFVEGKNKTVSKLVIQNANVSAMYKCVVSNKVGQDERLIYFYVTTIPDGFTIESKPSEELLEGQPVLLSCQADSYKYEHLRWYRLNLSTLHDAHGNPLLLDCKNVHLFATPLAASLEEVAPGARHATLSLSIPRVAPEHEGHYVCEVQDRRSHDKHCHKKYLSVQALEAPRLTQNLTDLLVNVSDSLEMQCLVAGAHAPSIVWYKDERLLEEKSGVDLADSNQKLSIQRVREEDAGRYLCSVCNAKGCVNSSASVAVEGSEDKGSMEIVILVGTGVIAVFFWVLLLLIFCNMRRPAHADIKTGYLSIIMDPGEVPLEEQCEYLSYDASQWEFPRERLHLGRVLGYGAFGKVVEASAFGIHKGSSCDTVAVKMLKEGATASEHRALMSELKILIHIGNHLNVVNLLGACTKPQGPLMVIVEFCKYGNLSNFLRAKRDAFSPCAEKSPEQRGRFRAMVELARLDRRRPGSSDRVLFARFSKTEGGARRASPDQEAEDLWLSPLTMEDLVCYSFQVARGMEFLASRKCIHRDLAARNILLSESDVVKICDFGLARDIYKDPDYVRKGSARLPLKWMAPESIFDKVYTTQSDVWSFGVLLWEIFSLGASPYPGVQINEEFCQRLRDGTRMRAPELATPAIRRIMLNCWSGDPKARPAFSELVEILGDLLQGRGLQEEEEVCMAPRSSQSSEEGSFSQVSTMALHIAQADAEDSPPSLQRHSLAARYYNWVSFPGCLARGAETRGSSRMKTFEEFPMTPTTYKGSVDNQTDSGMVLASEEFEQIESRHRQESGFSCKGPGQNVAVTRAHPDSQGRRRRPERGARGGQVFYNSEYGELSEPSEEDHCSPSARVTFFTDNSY
Chain of PAK1 kinase domain (residues 249 to 545) (Q13153 249-545): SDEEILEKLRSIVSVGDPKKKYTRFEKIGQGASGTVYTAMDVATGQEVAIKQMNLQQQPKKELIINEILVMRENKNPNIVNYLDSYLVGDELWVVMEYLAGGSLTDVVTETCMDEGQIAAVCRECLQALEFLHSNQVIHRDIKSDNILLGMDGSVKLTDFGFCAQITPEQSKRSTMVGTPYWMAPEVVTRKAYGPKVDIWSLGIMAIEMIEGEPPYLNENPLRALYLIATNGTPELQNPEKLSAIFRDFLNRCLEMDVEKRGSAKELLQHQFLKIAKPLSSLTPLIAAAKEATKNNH
Chain of CLK2 (P49760 whole entry): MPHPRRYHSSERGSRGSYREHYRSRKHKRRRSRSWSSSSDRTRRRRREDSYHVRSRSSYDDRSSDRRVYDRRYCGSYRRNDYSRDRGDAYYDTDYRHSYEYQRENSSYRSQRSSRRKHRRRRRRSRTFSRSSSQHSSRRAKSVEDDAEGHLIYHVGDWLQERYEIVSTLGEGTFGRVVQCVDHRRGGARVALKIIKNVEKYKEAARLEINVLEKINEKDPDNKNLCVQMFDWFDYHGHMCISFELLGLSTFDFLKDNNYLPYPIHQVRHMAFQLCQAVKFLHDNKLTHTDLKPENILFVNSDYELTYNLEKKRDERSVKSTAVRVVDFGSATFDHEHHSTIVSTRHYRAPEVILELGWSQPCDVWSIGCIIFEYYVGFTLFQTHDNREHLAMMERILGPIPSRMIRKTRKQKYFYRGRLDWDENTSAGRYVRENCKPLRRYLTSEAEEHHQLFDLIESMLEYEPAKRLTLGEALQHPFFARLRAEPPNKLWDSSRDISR

Nc1cnc2c(c1)c1c(c3c4ccccc4[n-]c23)C(=O)NC1=O.[C-]#[O+].[Cl][Ru+3].[NH-]Cc1ccccn1 [Λ-OS1]
residual activity GSK3β (GSK3β [1]): 58%
IC50 (DAPK1): 22800 nM
residual activity PIM1 (PIM1 [2]): 13%
residual activity GSK3α (GSK3α [3]): 6%
IC50 [4]: > 100000 nM
IC50 (PIM1 [5]): 14 nM
number of kinases out of 102 with activity higher than 75% [6]: 98
IC50 (MLCK): 22 nM
IC50 (GSK3β [7]): 6 nM
IC50 value ratio of GSK3α/PAK1 (GSK3α [8]; 100 μM ATP): < 0.000009
selectivity for the α- over β-isoform of GSK3 (GSK3α [8]; IC50 ratio, 100 μM ATP): ca. 7 fold
lower IC50 value compared to respective pyridocarbazole ligand, GSK3α (GSK3α [8]; metal complex vs free ligand): 8890 fold
IC50 (GSK3α [8]; read-out: IC50 GSK3α, 100 μM ATP): 0.9 nM
residual activity CLK2 (CLK2): 33%
IC50 (FLT4): 1180 nM
